Assay results from different studies.
Lines come from different studies, so protocols differ.
Read-out: cell growth or viability

SMILES | cell line | assay | setting | IC50
CCn1c2ccccc2c2cc(C3CC(c4cc5c(ccc6ccccc65)oc4=O)=NN3c3ccc(C)cc3)ccc21 (stereo not drawn) | NRK-52E | MTT | 24 h | 79.9 µM
N[C@@H](CC(=O)N1CCN(C(c2ccc(F)cc2)c2ccc(F)cc2)CC1)C(=O)N1Cc2ccccc2C1 | KG-1 | ATP luminescence | 48 h | 9.31 µM
Cc1[nH]c(/C=C2\C(=O)Nc3ccc(S(=O)(=O)N(C)c4cccc(Cl)c4)cc32)c(C)c1C(=O)N1CCN(C)CC1 | Rh18 |  | 72 h | 4.07 µM
COc1cc(Nc2nccc(-c3cnn4nc(OC)ccc34)n2)cc(C(F)(F)F)c1 | NCI-H1573 | ATP luminescence |  | 0.63 µM
CC(C)n1cc(C(c2ccc(/C=C/C(=O)O)s2)c2cn(C(C)C)c3ccccc23)c2ccccc21 | KG-1 |  | 48 h | > 5 µM
C[C@@H](Oc1cc(-c2cnn(C3CCNCC3)c2)cnc1N)c1c(Cl)ccc(F)c1Cl | Rh18 |  | 72 h | 0.55 µM
Nc1ncc(-c2cnn(C3CCNCC3)c2)cc1-c1nnc(CC2CC2)o1 | MOLM-13 | trypan blue | 72 h | 0.184 µM
COc1cc2nccc(Oc3ccc(NC(=O)C4(C(=O)Nc5ccc(F)cc5)CC4)cc3)c2cc1OC | Rh18 |  | 72 h | 5.75 µM
O=C(O)C(c1c[nH]c2ccccc12)c1c[nH]c2ccccc12 | KG-1 |  | 48 h | > 20 µM
COC(=O)N[C@@H](C)CNc1nccc(-c2cn(C(C)C)nc2-c2cc(Cl)cc(NS(C)(=O)=O)c2F)n1 | Malme-3M |  |  | 0.0039 µM
CC(=O)O[C@H]1C(=O)[C@@]2(C)[C@H]([C@H](OC(=O)c3ccccc3)[C@]3(O)C[C@H](OC(=O)[C@H](O)[C@@H](NC(=O)c4ccccc4)c4ccccc4)C(C)=C1C3(C)C)[C@]1(OC(C)=O)CO[C@@H]1C[C@@H]2O | CT26 |  |  | 2 µg/mL
CC(=O)OCCOC(=O)[C@]1(C)CC[C@]2(C)CC[C@]3(C)C4=CC=C5C(=CC(=O)C(O)=C5C)[C@]4(C)CC[C@@]3(C)[C@@H]2C1 | Bel-7402 | MTT | 48 h | 0.59 µM
CCn1c2ccccc2c2cc(/C=C/C(=O)c3cc4c(ccc5ccccc54)oc3=O)ccc21 | NRK-52E | MTT | 24 h | 82.7 µM
CC1=C(O)C(=O)C=C2C1=CC=C1[C@@]2(C)CC[C@@]2(C)[C@@H]3C[C@](C)(C(=O)OCCCO)CC[C@]3(C)CC[C@]12C | Bel-7402 | MTT | 48 h | 0.58 µM
CCn1c2ccccc2c2cc(/C=C/C(=O)c3cc4ccccc4oc3=O)ccc21 | NRK-52E | MTT | 24 h | 94.6 µM
O=C(O)/C=C/c1cccc(C(c2c[nH]c3ccccc23)c2c[nH]c3ccccc23)c1 | KG-1 |  | 48 h | > 20 µM
CCn1c2ccccc2c2cc(C3CC(c4cc5cccc(OC)c5oc4=O)=NN3C(C)=O)ccc21 (stereo not drawn) | NRK-52E | MTT | 24 h | 97.9 µM
Cc1ccc2[nH]cc(C(c3ccc(/C=C/C(=O)O)s3)c3c[nH]c4ccc(C)cc34)c2c1 | KG-1 |  | 48 h | > 5 µM
CC(C)[C@H](N)C(=O)N1CCC[C@H]1B(O)O | MOLM-13 | ATP luminescence | 48 h | 0.12 µM
O=C(O)/C=C/c1ccc(C(c2c[nH]c3ccccc23)c2c[nH]c3ccccc23)s1 | KG-1 |  | 48 h | > 20 µM
CCn1c2ccccc2c2cc(C3CC(c4cc5ccccc5oc4=O)=NN3c3ccccc3)ccc21 (stereo not drawn) | NRK-52E | MTT | 24 h | 103 µM
CC1=C(O)C(=O)C=C2C1=CC=C1[C@@]2(C)CC[C@@]2(C)[C@@H]3C[C@](C)(C(=O)OCCCCCO)CC[C@]3(C)CC[C@]12C | Bel-7402 | MTT | 48 h | 0.59 µM
CC(C)C[C@H](NC(=O)[C@H](Cc1ccccc1)NC(=O)c1cnccn1)B(O)O | NCI-H1573 | ATP luminescence |  | 0.029 µM
CCn1c2ccccc2c2cc(C3CC(c4cc5ccccc5oc4=O)=NN3C(N)=O)ccc21 (stereo not drawn) | NRK-52E | MTT | 24 h | 28.4 µM
CC1=C(O)C(=O)C=C2C1=CC=C1[C@@]2(C)CC[C@@]2(C)[C@@H]3C[C@](C)(C(=O)OCCCN4C(=O)C5C=CC=CC5C4=O)CC[C@]3(C)CC[C@]12C (stereo partly drawn) | Bel-7402 | MTT | 48 h | 0.83 µM
CCn1c2ccccc2c2cc(C3CC(c4cc5c(ccc6ccccc65)oc4=O)=NN3C(C)=O)ccc21 (stereo not drawn) | NRK-52E | MTT | 24 h | 81.3 µM
CC1=C(O)C(=O)C=C2C1=CC=C1[C@@]2(C)CC[C@@]2(C)[C@@H]3C[C@](C)(C(=O)OCCCOc4ccccc4)CC[C@]3(C)CC[C@]12C | Bel-7402 | MTT | 48 h | 1.33 µM
CCn1c2ccccc2c2cc(C3CC(c4cc5ccccc5oc4=O)=NN3c3ccc(C)cc3)ccc21 (stereo not drawn) | NRK-52E | MTT | 24 h | 83.2 µM
Cn1cc(C(c2ccc(/C=C/C(=O)O)s2)c2cn(C)c3ccccc23)c2ccccc21 | KG-1 |  | 48 h | > 20 µM
CC1=C(O)C(=O)C=C2C1=CC=C1[C@@]2(C)CC[C@@]2(C)[C@@H]3C[C@](C)(C(=O)OCCO)CC[C@]3(C)CC[C@]12C | Bel-7402 | MTT | 48 h | 0.68 µM
